Efflux pump inh = inhibitors of Candida efflux pumps in yeast, primary screen, S. cerevisiae, Nile Red, multiplex. AID 485275, 2010. S. cerevisiae Candida pump triplex. actives 0.44% (n = 330,000). inhibition, % at 10 µM;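 active = plate passing quality check with inhibition over a set limit, or well fluorescence over plate mean plus 4 SD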;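 note: Nile Red retained in pooled yeast measured as flow cytometry median fluorescence; higher means more Nile Red kept so more efflux inhibition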
ARNT TACC3 PPI = disruptors of ARNT/TACC3 protein interaction, primary screen, biochemical, AlphaScreen, single concentration; Transforming acidic coiled-coil-containing protein 3 (Homo sapiens), Q9Y6A5; AlphaScreen His-ARNT PAS-B/GST-TACC3 binding, luminescence; TACC3 fragment carries E629A point mutation; inhibition, % at 9.99 µM; actives 0.66% (n = 390,000); AID 623870, 2012;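 active = mean inhibition of replicates at least 50% and at least half of replicates each reaching 50%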
RTF Ca sens act = cardiac RTF calcium sensitivity activators, primary screen, biochemical, IANBD-TnC fluorescence, EC20 calcium. activation, % at 7.2 µM. Troponin I, cardiac muscle (Homo sapiens) + Troponin T, cardiac muscle (Homo sapiens) + …. actives 0.24% (n = 340,000). AID 493008, 2010. IANBD-labeled TnC RTF fluorescence at EC20 calcium; 0% EC20 calcium, 100% full calcium;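 active = activation above the mean over all tested compounds plus 3 SD, cut at about 30% in these data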;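 note: rise in fluorescence read as greater calcium sensitivity of cardiac thin filaments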
Cardiac RTF inh = cardiac RTF calcium sensitivity inhibitors, primary screen, biochemical, IANBD-TnC fluorescence, EC70 calcium; Troponin I, cardiac muscle (Homo sapiens) + Troponin T, cardiac muscle (Homo sapiens) + …; IANBD-labeled cardiac RTF, Ca2+ fluorescence; inhibition, % at 7.15 µM; actives 0.12% (n = 340,000); AID 493244, 2011;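 active = inhibition above the mean inhibition of all tested compounds plus 3 SD, cut at about 17% in these data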;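 note: assay run at fixed EC70 calcium of 1.6 mM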
UCH37 DUB inh = inhibitors of human UCH37 deubiquitinase, primary screen, biochemical, Ub-AMC cleavage, fluorescence; Ubiquitin carboxyl-terminal hydrolase isozyme L5 (Homo sapiens), Q9Y5K5; purified proteasome/UCH37; inhibition, % (concentration not given with the values); actives 0.33% (n = 330,000); AID 588478, 2011;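 active = mean inhibition over replicate wells above about 20%, limit read from the data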
Target sequence (Q9Y5K5 whole entry, looked up): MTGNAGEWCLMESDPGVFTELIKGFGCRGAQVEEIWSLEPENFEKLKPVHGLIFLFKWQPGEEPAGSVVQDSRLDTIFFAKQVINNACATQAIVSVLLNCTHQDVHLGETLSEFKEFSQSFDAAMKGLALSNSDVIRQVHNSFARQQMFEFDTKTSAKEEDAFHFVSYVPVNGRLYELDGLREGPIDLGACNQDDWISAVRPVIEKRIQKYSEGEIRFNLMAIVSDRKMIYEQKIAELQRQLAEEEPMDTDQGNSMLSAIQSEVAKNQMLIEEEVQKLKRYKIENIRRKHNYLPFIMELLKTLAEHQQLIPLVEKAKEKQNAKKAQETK
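Material: Human UCH37 enzyme supplied as purified proteasome complex | Schedule: 30 min compound-proteasome preincubation then 25 min substrate reaction, room temperature | Detection: AMC fluorescence from Ub-AMC cleavage, excitation 355 nm, emission 460 nm | Benchmarks: Wells without proteasome as full block, compound-free enzyme plus substrate as uninhibited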
SUMO Mot1 rescue = yeast Mot1-301 growth rescue at high temperature, primary screen, SUMOylation pathway inhibitor project, S. cerevisiae, ATP luminescence, 38.5C; growth rescue, % at 18.8 µM; S. cerevisiae Mot1-301 growth rescue; percent above DMSO median, 100 means doubled; actives 1% (n = 320,000); AID 2716, 2010;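 active = every valid replicate shows activation above 250% relative to neutral control wells; inactive = the rest, any valid replicate at or below 250%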
Yeast Mot1 SUMO = growth restoration of Mot1-301 yeast on galactose, dose response, SUMO pathway inhibitor project, whole organism, S. cerevisiae, ATP luminescence, cherry-picked samples. shares compounds with SUMO Mot1 rescue. S. cerevisiae Mot1-301 galactose growth, 24 h; -100 = growth of slx-deleted rescue strain. growth activity, percent, % at 42 µM. 2,300 tested, under 10 active;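 active = Signal drops as the depositor expects, and the fitted half-maximal dose is no more than ten times the top valid tested dose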;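 note: more negative values mean stronger growth rescue toward the control strain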
Large screens that a line does not name were inactive (follow-up assays come after a bar, where shown). In the library only some 2.1% were active in any assay of this set; here they are far more common.

COc1ccc(C=NNC(=O)c2cccnc2)cc1CSc1ccccn1	none (no result: Efflux pump inh, ARNT TACC3 PPI, RTF Ca sens act, Cardiac RTF inh, SUMO Mot1 rescue)
Cn1cc(CNC(=O)C2CCC(=O)N(Cc3ccc(Cl)cc3)C2)cn1 (stereo not drawn)	none
CCCCNCCOCCOc1ccc(F)cc1	SUMO Mot1 rescue 303.8
CCOC(=O)C(C)Sc1ncc(OC)c(Sc2ccc(Cl)cc2)n1 (stereo not drawn)	none
COc1ccccc1NC(=O)COc1ccc(C=NNS(=O)(=O)c2ccc(C)cc2)cc1	none (no result: Efflux pump inh, ARNT TACC3 PPI, RTF Ca sens act, Cardiac RTF inh, SUMO Mot1 rescue)
CC(C)Cn1c(N)cc(=O)n(C)c1=O	none
COc1ccc2nc3ccccc3nc2c1NC(=O)c1ccc(Cl)cc1Cl	RTF Ca sens act 361
O=C(CCn1cnc2ccccc21)NN=C/C=C/c1ccccc1	none (no result: Efflux pump inh, ARNT TACC3 PPI, RTF Ca sens act, Cardiac RTF inh, SUMO Mot1 rescue)
Cc1ccc(C)c(C(=O)CN2C(=O)c3ccccc3C2=O)c1	none
Cc1[nH]n(-c2ccccc2)c(=O)c1/C=N/Nc1nncc(-c2ccccc2)n1	ARNT TACC3 PPI 66 (no result: UCH37 DUB inh)
O=C(NN=Cc1ccco1)c1cc(-c2ccncc2)nc2ccccc12	none (no result: Efflux pump inh, ARNT TACC3 PPI, RTF Ca sens act, Cardiac RTF inh, SUMO Mot1 rescue)
COc1cccc(/C=N/NC(=O)CCn2cnc3ccccc32)c1	SUMO Mot1 rescue 479 (no result: UCH37 DUB inh) | Yeast Mot1 SUMO inactive
O=C(NC(=S)Nc1ccc(S(=O)(=O)Nc2nccs2)cc1)c1ccc(Br)o1	ARNT TACC3 PPI 52.3
O=C(O)C(CC(=O)c1ccc(Cl)cc1)=NNc1ccc([N+](=O)[O-])cc1[N+](=O)[O-]	none (no result: Efflux pump inh, ARNT TACC3 PPI, RTF Ca sens act, Cardiac RTF inh, SUMO Mot1 rescue)
O=C(CNC(=O)C1CCCCC1)NCCCO	none
CCOc1ccc(-n2cc(C(=O)NCCOC)c3cc(OC)c(OC)cc3c2=O)cc1	SUMO Mot1 rescue 810 | Yeast Mot1 SUMO inactive
O=C(COc1ncnc2c(Cl)cc(Cl)cc12)NCCC1=CCCCC1	SUMO Mot1 rescue 420.3 | Yeast Mot1 SUMO inactive
Cc1cc(-c2ccc(C(C)C)c(S(=O)(=O)N3CC(=O)Nc4ccccc43)c2)on1	SUMO Mot1 rescue 581 | Yeast Mot1 SUMO inactive
CC(=NNC(=O)COc1ccc(C(C)(C)C)cc1)c1ccc(-n2ccnc2)cc1	none (no result: Efflux pump inh, ARNT TACC3 PPI, RTF Ca sens act, Cardiac RTF inh, SUMO Mot1 rescue)
Clc1cccc(-c2ccc(C=Nn3cnnc3)o2)c1Cl	none (no result: Efflux pump inh, ARNT TACC3 PPI, RTF Ca sens act, Cardiac RTF inh, SUMO Mot1 rescue)
O=C(Cc1ccccc1)NN=C/C=C/c1cccc([N+](=O)[O-])c1	none (no result: Efflux pump inh, ARNT TACC3 PPI, RTF Ca sens act, Cardiac RTF inh, SUMO Mot1 rescue)
Cc1ccc(NC2CC(=O)N(c3ccc(N4CCCCC4)cc3)C2=O)cc1 (stereo not drawn)	SUMO Mot1 rescue 680 | Yeast Mot1 SUMO inactive
COCCN1C=C(C(=O)OC)C(c2cc3c(cc2Br)OCO3)C(C(=O)OC)=C1	SUMO Mot1 rescue 557 (no result: ARNT TACC3 PPI, RTF Ca sens act, Cardiac RTF inh) | Yeast Mot1 SUMO inactive
CCOC(=O)C1C(c2ccc(C)o2)NC(=O)NC1(O)C(F)(F)F (stereo not drawn)	SUMO Mot1 rescue 459 | Yeast Mot1 SUMO inactive
COc1cccc(N=Nc2c(=O)[nH]n3c(=O)cc(C)[nH]c23)c1	SUMO Mot1 rescue 372 | Yeast Mot1 SUMO inactive
CC1(C)Cc2c(C#N)c(N)n(-c3ccccc3)c(=S)c2CO1	none (no result: RTF Ca sens act, Cardiac RTF inh)
Cc1cccc(C)c1NC(=O)C1(N(Cc2ccco2)C(=O)CC2NC(=O)NC2=O)CCCCC1 (stereo not drawn)	SUMO Mot1 rescue 413.5 (no result: ARNT TACC3 PPI) | Yeast Mot1 SUMO inactive
CCc1sc(C(=O)Nc2nc(-c3ccccn3)cs2)cc1C	ARNT TACC3 PPI 63
O=C(CCNC(=O)c1ccc(Br)cc1)NCc1ccccc1F	SUMO Mot1 rescue 812.4 | Yeast Mot1 SUMO inactive
CN(NC(=O)CN1C(=O)c2ccccc2C1=O)C1=NS(=O)(=O)c2ccccc21	none (no result: ARNT TACC3 PPI)
CC(C)c1nc2n[nH]c(N)c2c2c1CCC2	SUMO Mot1 rescue 408 (no result: ARNT TACC3 PPI) | Yeast Mot1 SUMO inactive

Bioassay records deposited in PubChem by several laboratories.
